Drawing on ChEMBL document CHEMBL3112397, “Antitrypanosomal structure-activity-relationship study of synthetic cynaropicrin derivatives” (Bioorg Med Chem Lett, 2014), this text covers IC50 and selectivity ratio for eight molecules.

The subject of one series is L6. As to the kind of experiment: Cytotoxicity against rat L6 cells after 70 hrs by alamar blue assay. Type of series: cell-based. The note with it: L6, 70 h. The method in brief:
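Rat skeletal myoblasts (L6) were kept in RPMI 1640 with L-glutamine, 5.95 g/L HEPES, 2 g/L NaHCO3 and 10% FBS at 37 °C in 5% CO2, seeded at 4000 cells/well, then given fresh medium 24 h later with or without serial threefold drug dilutions. Podophyllotoxin served as reference. After 70 h, Alamar Blue was added for 2 h more and read at ex 536/em 588 nm. IC50 came from sigmoidal curves, ≥3 independent repeats.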

A short description of series [1]: Selectivity index, ratio of IC50 for rat L6 cells to IC50 for Trypanosoma brucei rhodesiense STIB 900. In kind it is toxicity, cell-based. The settings on record: read-out: Ratio IC50. The method in brief:
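SI was calculated as IC50 in L6 cells divided by IC50 against T. b. rhodesiense, with both values from the Alamar Blue assays.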

Series [2] deals with Trypanosoma brucei rhodesiense. As to the kind of experiment: Antitrypanosomal activity against bloodstream form of Trypanosoma brucei rhodesiense STIB 900 after 70 hrs by alamar blue assay. In kind it is functional, organism-based. The settings on record: STIB 900, 70 h. The method in brief:
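T. b. rhodesiense STIB 900 bloodstream forms were grown at 37 °C in humidified 5% CO2 in MEM with Earle's salts plus 0.2 mM 2-mercaptoethanol, 1 mM sodium pyruvate, 0.5 mM hypoxanthine and 15% heat-inactivated horse serum. Serial threefold dilutions were tested with Alamar Blue read-out (ex 536/em 588 nm). IC50 was taken from sigmoidal growth-inhibition curves over at least three independent repeats (mean ± SEM).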
(Resazurin is reduced to fluorescent resorufin, in cell work by metabolically active cells.)

Each structure is given as a SMILES string.

As usually defined, the IC50 is the concentration at which inhibition is half-maximal. Regarding `C=C(COC(C)=O)C(=O)O[C@H]1CC(=C)[C@@H]2C[C@H](OC(C)=O)C(=C)[C@@H]2[C@H]2OC(=O)C(=C)[C@@H]21`, the half-inhibitory concentration (IC50) turned out to be 4940 nM in the series on L6 and 2130 nM in series [2]. In addition, the selectivity ratio in series [1] worked out at 2.3.
The like results for `C=C(COC(C)=O)C(=O)O[C@H]1CC(=C)[C@@H]2C[C@H](O)C(=C)[C@@H]2[C@H]2OC(=O)C(=C)[C@@H]21` were, in that order, 6390 nM, 1860 nM and 3.4.
Turning to `C=C(C)C(=O)O[C@H]1CC(=C)[C@@H]2C[C@H](OCOC)C(=C)[C@@H]2[C@H]2OC(=O)C(=C)[C@@H]21`, the IC50 stood at 300 nM with L6 and 340 nM in series [2]. Moreover, the selectivity ratio in series [1] came out at 0.9.
Take `C=C1C(=O)O[C@@H]2[C@H]3C(=C)[C@@H](OCOC)C[C@H]3C(=C)C[C@H](O)[C@@H]12`: the values for the IC50 (in the series with L6; in series [2]) were 860 nM and 2210 nM, respectively. Further, the selectivity ratio in series [1] came out at 0.4.
The matching figures for `C=C(COCOC)C(=O)O[C@H]1CC(=C)[C@@H]2C[C@H](OCOC)C(=C)[C@@H]2[C@H]2OC(=O)C(=C)[C@@H]21`: 170 nM, 480 nM and 0.4.
The matching figures for `C=C(C)C(=O)O[C@H]1CC(=C)[C@@H]2C[C@H](O)C(=C)[C@@H]2[C@H]2OC(=O)C(=C)[C@@H]21` [AGUERIN B]: 330 nM, 170 nM and 1.9.
As for `C=C(CO)C(=O)O[C@H]1CC(=C)[C@@H]2C[C@H](O)C(=C)[C@@H]2[C@H]2OC(=O)C(=C)[C@@H]21` [CYNAROPICRIN], the IC50 is 2190 nM in the series on L6 and 280 nM in series [2]. Besides, the selectivity ratio in series [1] was 7.8.
The matching figures for `C=C1C(=O)O[C@@H]2[C@H]3C(=C)[C@@H](O)C[C@H]3C(=C)C[C@H](O)[C@@H]12` [DESACYLCYNAROPICRIN]: 4940 nM, 4920 nM and 1.
